These results are taken from article PMC5097029 (Biochimica et biophysica acta, 2016).

Data set [1] can be described thus: MTT cytotoxicity assay, Jurkat cells. The data set is classed as cell-based, human. The note with it: % Cytotoxicity, Jurkat, MTT, 24 h, mean ± SEM. On the technique in general: Formazan colour is commonly taken as a measure of viable cells.
In a further data set the test system is Jurkat T leukemia cells. The data set can be described thus: MTT cytotoxicity assay, Jurkat cells. The data set is classed as cell-based, human. The note with it: for effect of pan-caspase inhibitor BOC-D-FMK on induced cell death: BOC-D-FMK 40 μM.
A short description of data set [2]: MTT cytotoxicity assay, MDA-MB-231 cells. In kind it is cell-based, human. Particulars: % Cytotoxicity, MTT, 24 h, mean ± SEM.
The test system of data set [3] is MDA-MB-231 breast cancer cells. In words: MTT cytotoxicity assay, MDA-MB-231 cells. The data set is classed as cell-based, human. The note with it: read-out: IC50 in MDA-MB-231 breast cancer cells; C-terminal amide form.
Data set [4] is described as follows: MTT cytotoxicity assay, normal PBMCs. Particulars: % Cytotoxicity, PBMCs, MTT, 24 h, mean ± SEM. In kind it is cell-based, human.
The next data set has as its system PBMCs. In words: MTT cytotoxicity assay, normal PBMCs. The data set is classed as cell-based, human. The note with it: read-out: IC50 to PBMC; normal cells (PBMC).
A short description of data set [5]: MTT cytotoxicity assay, primary HMECs. In kind it is cell-based, human. Particulars: % Cytotoxicity, 24 h, mean ± SEM. Put shortly: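 Primary HMECs (MEGM-maintained, ≤6 passages) were seeded at 2 × 10⁵ cells/ml 24 h before treatment. They were exposed for 24 h at 2.5% final FBS, 37°C, 10% CO₂. MTT ([…] final) was added for the last 2 h, with 1% Triton X-100 as the 100%-death control. Formazan was dissolved in DMSO and OD 490 read. Cytotoxicity = (E−N)/(P−N)×100 against vehicle and Triton controls; values are the mean of 3 independent experiments ± SEM.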

The next data set in a line: Hemolysis assay. In kind it is cell-based, human. The note with it: % Hemolysis, human erythrocytes, 4 h, mean ± SEM.
The test system of the next data set is human erythrocytes. In words: Hemolysis assay. The data set is classed as cell-based. Particulars: screen of 24 short cationic peptides.
Data set [6] deals with leukemia cells (Jurkat, THP-1). The data set is classed as cell-based, human. Particulars: read-out: IC50 toward leukemia cells.
In another data set the test system is HOPC myeloma cells. The data set is classed as cell-based, mouse. The note with it: read-out: IC50 toward myeloma cells.
For data set [7], the system named is breast cancer cells (MDA-MB-231, SKBR3, MDA-MB-468, T47D, 4T1). In kind it is cell-based, human; mouse. Particulars: read-out: IC50 toward breast cancer cells.
The subject of data set [8] is Jurkat T-ALL cells. In words: LDH-release time course, Jurkat cells. The data set is classed as cell-based, human. Put shortly:
(§1)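 Jurkat cells or PBMCs (density-gradient isolated from healthy donors' venous blood) were cultured at 37°C, 5% CO₂, with test compound over a time course. Supernatants taken at each time point were assayed for LDH activity with a commercial kit. Percent cytotoxicity = (E−N)/(P−N)×100, with vehicle as negative and Triton X-100 as positive control. Values are the mean of 3 independent experiments ± SEM.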

The next data set concerns primary PBMCs. In words: LDH-release time course, PBMCs. The data set is classed as cell-based, human. In outline: as §1
The subject of data set [9] is Jurkat T-ALL cells. In words: Combination with chemotherapeutic agents, MTT assay 72 h. In kind it is cell-based, human. In outline:
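Jurkat cells in RPMI 1640 (2.5% FBS final), seeded at 5 × 10⁵ cells/ml just before treatment. Increasing concentrations of a chemotherapeutic agent, with or without test peptide fixed at 4.5 μM, for 72 h at 37°C, 5% CO₂. MTT added at […] final for the last 2 h; DMSO-solubilised formazan read at 490 nm. Percent cytotoxicity scaled between vehicle and 1% Triton X-100; mean of 3 independent experiments ± SEM.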

In data set [10] the test system is 4T1 mouse mammary carcinoma. The data set can be described thus: 4T1 mammary carcinoma model in BALB/c mice. The note with it: IP, gemcitabine 60 mg/kg Q7D, Mastoparan 6 mg/kg Q2D, from day 5. In kind it is in vivo.
Data set [11] deals with Paclitaxel-resistant MCF7-TX400 cells. The data set can be described thus: Trypan blue exclusion, MCF7 and MCF7-TX400. The note with it: 24 h. The data set is classed as cell-based, human. In outline:
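MCF7 and paclitaxel-resistant MCF7-TX400 cells were maintained in DMEM/10% FBS at 10% CO₂ for ≤30 passages. They were cultured with or without test compound for 24 h, and viability was scored by trypan blue exclusion counts. Values are the mean of 3 independent experiments ± SEM.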

Data set [12] deals with Jurkat T-ALL cells. In words: Propidium iodide uptake, Jurkat. The data set is classed as cell-based, human. The note with it: 25 μM, 5 or 10 min. Put shortly:
(§2)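 Jurkat or MDA-MB-231 cells (5 × 10⁵) were exposed to test compound or vehicle. PI (10 μg/ml final) was added 5 min before flow cytometry, and mean channel fluorescence was recorded. For Jurkat, exposure lasted 5 or 10 min, with n=3.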

The subject of data set [13] is MDA-MB-231 breast cancer cells. In words: Propidium iodide uptake, MDA-MB-231. In kind it is cell-based, human. In outline: as §2
The test system of another data set is Jurkat cells. In words: DNA laddering. The data set is classed as cell-based, human. The note with it: 0.1-25 μM, 4 h. Put shortly:
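Jurkat cells (RPMI 1640, 5% CO₂, 37°C) were exposed to test compound for 4 h, alongside medium, vehicle and 50 μM etoposide (4 h or 24 h) controls. DNA was extracted with a kit and run on a 0.8% agarose gel to look for laddering.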

Data set [14] is described as follows: Calcein leakage from large unilamellar vesicles. The note with it: 20 min; for calcein leakage (membrane disruption) from LUVs: LUVs of 100% anionic lipid POPS; for calcein leakage from LUVs as lipid composition became less negatively charged: greater proportion of zwitterionic lipid POPC. Put shortly: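 LUVs were made from POPC/POPS films (1 mg total lipid) hydrated in 10 mM Tris, 150 mM NaCl, 1 mM EDTA, pH 7.4, with 70 mM calcein. Suspensions were freeze-thawed five times, extruded 15 times through 100 nm filters, and cleared of free dye on Sephadex G-50. Vesicles were diluted to 10 μM final lipid, given peptide at set peptide:lipid molar ratios and held ~20 min at room temperature. Ex 490/em 520 was read against 1% Triton X-100 and water controls. Samples were run at least in duplicate per preparation; values are the mean of three experiments ± SD.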

The test system of data set [15] is cancer cells and normal cells. The data set can be described thus: Specificity factor: IC50 in cancer cells versus normal cells. The note with it: depending on the cancer cell line and the normal cell compared. In kind it is cell-based.
Setting [16] is: Mastoparan 4.5 μM (IC10) with vinblastine, Jurkat, MTT 72 h.

Where “and” joins values, the source holds several entries; their conditions need not be identical. Equal values may be shown once. Ends that are not written are not given here.

A word on the IC50: it is the concentration needed to halve the response being measured. For `CC[C@H](C)[C@H](N)C(=O)N[C@@H](CC(N)=O)C(=O)N[C@@H](CC(C)C)C(=O)N[C@@H](CCCCN)C(=O)N[C@@H](C)C(=O)N[C@@H](CC(C)C)C(=O)N[C@@H](C)C(=O)N[C@@H](C)C(=O)N[C@@H](CC(C)C)C(=O)N[C@@H](C)C(=O)N[C@@H](CCCCN)C(=O)N[C@@H](CCCCN)C(=O)N[C@H](C(=O)N[C@@H](CC(C)C)C(N)=O)[C@@H](C)CC` [Mastoparan, INLKALAALAKKIL-NH2], the cytotoxicity in [1] (10 μM Mastoparan) was 64 ± 7%; in data set [1] (25 μM Mastoparan), 95 ± 4%; in data set [1] (50 μM Mastoparan), 97 ± 1%; in data set [2] (MDA-MB-231, 10 μM Mastoparan) it was 20 ± 1%; in data set [2] (MDA-MB-231, 25 μM Mastoparan), 62 ± 2%; in [2] (MDA-MB-231, 50 μM Mastoparan) it was 96 ± 1%. Also, the cytotoxicity is 13 ± 5% in data set [4] (10 μM Mastoparan); 29 ± 7% in data set [4] (25 μM Mastoparan); 49 ± 3% in [4] (50 μM Mastoparan); 16 ± 1% in [5] (10 μM Mastoparan); 37 ± 7% in [5] (25 μM Mastoparan); 67 ± 14% in data set [5] (50 μM Mastoparan). In addition, the “effect of pan-caspase inhibitor BOC-D-FMK on induced cell death” value in the data set on Jurkat T leukemia cells (Jurkat, MTT 24 h) is given as “not reversed”. The “cytotoxic potency of amidated form compared with free carboxyl form” value in the data set on Jurkat T leukemia cells (Jurkat, MTT 24 h) was “significantly more potent”. Further, the “fold more potent than Mastoparan-COOH” value with Jurkat T leukemia cells (Mastoparan-NH2 versus Mastoparan-COOH) was 8–11 fold. The half-maximal inhibitory concentration (IC50) in the data set with Jurkat T leukemia cells (read-out: IC50 in Jurkat T-ALL cells, C-terminal amide form) was 9.1 µM; in data set [3], 22 µM; with PBMCs it was 48 µM; in data set [6], 8 to 9.2 µM; with HOPC myeloma cells, about 11 µM; in data set [7] it was 20 to 24 µM. For the same molecule, the values for the hemolysis in the data set “Hemolysis assay” (10 μM Mastoparan), in “Hemolysis assay” (25 μM Mastoparan) and in the data set “Hemolysis assay” (50 μM Mastoparan) were 1 ± 1%, 2 ± 1% and 7 ± 1%, respectively. The “hemolytic activity in preliminary screen” value with human erythrocytes is recorded as “devoid of hemolytic activity”. In addition, the “time at which cytotoxicity peaked” value with Jurkat T-ALL cells [8] and with primary PBMCs was 8 h in each case. The IC10 concentration with Jurkat T-ALL cells [9] (Jurkat T-ALL cells) worked out at 4.5 µM. Besides, in the data set on Jurkat T-ALL cells [9] (Mastoparan 4.5 μM (IC10) with etoposide, Jurkat, MTT 72 h), the “fold reduction of the EC50 of etoposide” value is recorded as “approximately 2 fold”. Besides, in the data set with Jurkat T-ALL cells [9] (setting [16]), the “increase of vinblastine-mediated cytotoxicity” value was 10% and ~ 10%. Moreover, the ΔIC50 of vinblastine in the data set with Jurkat T-ALL cells [9] (setting [16]) is reported as ~ 1.2 fold. The “tumour growth (tumour volume and mass) in comparison to saline-treated mice” value in data set [10] was “not statistically significant”. Also, in data set [11], the “toxicity to MCF7-TX400 cells compared with parental MCF7 cells” value is “as toxic”. Besides, the “PI uptake (membrane integrity)” value (in the data set on Jurkat T-ALL cells [12]; in data set [13]) was “rapid PI uptake” throughout. The DNA laddering result in the data set with Jurkat cells is given as “did not cause DNA laddering”. The “calcein leakage (membrane disruption) from LUVs” value in data set [14] is recorded as “caused membrane disruption”. Further, the “calcein leakage from LUVs as lipid composition became less negatively charged” value in data set [14] was “largely unchanged”. For the same molecule, the “specificity factor (selectivity index): fold-difference in the IC50 between cancer cells and normal cells” value in data set [15] is 2–6 fold.
Consider `COc1cc([C@@H]2c3cc4c(cc3[C@@H](O[C@@H]3O[C@@H]5CO[C@@H](C)O[C@H]5[C@H](O)[C@H]3O)[C@H]3COC(=O)[C@H]23)OCO4)cc(OC)c1O` [etoposide, reference compound], for which the “effect of pan-caspase inhibitor BOC-D-FMK on induced cell death” value in the data set on Jurkat T leukemia cells (Jurkat, MTT 24 h) is “significantly reduced”.
In the case of `Nc1ccn([C@@H]2O[C@H](CO)[C@@H](O)C2(F)F)c(=O)n1` [gemcitabine, reference compound], the “tumour growth (tumour volume and mass) in comparison to saline-treated mice” value in data set [10] is “not statistically significant”.
For the molecule “INLKALAALAKKIL-COOH (INLKALAALAKKIL-OH) [Mastoparan-COOH, reference compound]”, in [14], the “calcein leakage (membrane disruption) from LUVs” value was “caused membrane disruption” and the “calcein leakage from LUVs as lipid composition became less negatively charged” value is “significantly reduced”.
